Measured values: ChEMBL document CHEMBL3352456, “Design, synthesis and biological activity of a novel Rutin analogue with improved lipid soluble properties” (Bioorg Med Chem, 2015)
Active and inactive are the calls of the source. No cut-off for these calls is given here.

Legend:
Trichophyton rubrum [1] = experiment: Antifungal activity against Trichophyton rubrum (Castellani) Sabouraud IHME 4321 assessed as growth inhibition at 100 ug/ml measured on day 7 by sabouraud dextrose agar diffusion method relative to control; format: functional; conditions: (Castellani) Sabouraud IHME 4321, 168 h, read-out: GI
Procedure, shortened: (§1)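 Dermatophyte strains kept on Sabouraud dextrose agar slants. Mycelium disks (10 mm) from a stationary-phase culture grown at 26 ± 1 °C on cellophane over SDA to log phase, then moved onto SDA containing compound added from DMSO stock at 45 °C (final DMSO 0.1%; DMSO-only controls). Colony diameter measured daily for 7 days. % inhibition = (dex − dex')/dex × 100. Three replicates per concentration; mean of three independent experiments.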

K562 [2] = experiment: Induction of apoptosis in human K562 cells assessed as early apoptotic cells at 1000 uM after 3 days by Annexin-V staining-based assay (reference value: 5.41%); format: functional
K562 [3] = experiment: Induction of apoptosis in human K562 cells assessed as live cells at 5 uM after 3 days by Annexin-V staining-based assay (reference value: 87.33%); format: functional
Nannizzia gypsea [4] = experiment: Antifungal activity against Nannizzia gypsea (Bodin) Guiart et Grigoraki CBS 286.63 assessed as growth inhibition at 20 ug/ml measured on day 7 by sabouraud dextrose agar diffusion method relative to control; format: functional; procedure, shortened: as §1
Epidermophyton floccosum [5] = experiment: Antifungal activity against Epidermophyton floccosum (Hartz) Langeron and Milochevitch CBS 358.93 assessed as growth inhibition at 20 ug/ml measured on day 7 by sabouraud dextrose agar diffusion method relative to control; format: functional; conditions: (Hartz) Langeron and Milochevitch CBS 358.93, 168 h, read-out: GI; procedure, shortened: as §1
Nannizzia gypsea [6] = experiment: Antifungal activity against Nannizzia gypsea (Bodin) Guiart et Grigoraki CBS 286.63 assessed as growth inhibition at 100 ug/ml measured on day 7 by sabouraud dextrose agar diffusion method relative to control; format: functional; procedure, shortened: as §1
[7] = Antioxidant activity assessed as superoxide anion radical scavenging by photochemiluminescence method relative to trolox; format: physicochemical
Procedure, shortened: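 Superoxide was generated photochemically from luminol under UV light (351 nm). Lag time (water-soluble, ACW) or integrated light emission over 180 s (lipid-soluble, ACL) was compared with a Trolox standard curve. Samples were centrifuged 5 min at 16000 g and diluted 1:40 in water (ACW) or methanol (ACL). Triplicate determinations.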

K562 [8] = experiment: Induction of apoptosis in human K562 cells assessed as late apoptotic cells at 1000 uM after 3 days by Annexin-V staining-based assay (reference value: 5.96%); format: functional
K562 [9] = experiment: Induction of apoptosis in human K562 cells assessed as early apoptotic cells at 5 uM after 3 days by Annexin-V staining-based assay (reference value: 5.41%); format: functional
Epidermophyton floccosum [10] = experiment: Antifungal activity against Epidermophyton floccosum (Hartz) Langeron and Milochevitch CBS 358.93 assessed as growth inhibition at 100 ug/ml measured on day 7 by sabouraud dextrose agar diffusion method relative to control; format: functional; conditions: (Hartz) Langeron and Milochevitch CBS 358.93, 168 h, read-out: GI; procedure, shortened: as §1
K562 [11] = experiment: Antiproliferative activity against human K562 cells assessed as cell number after 3 days by Coulter counter; conditions: K562, 72 h
Paraphyton cookei [12] = experiment: Antifungal activity against Nannizzia cajetani Ajello CBS 495.70 assessed as growth inhibition at 20 ug/ml measured on day 7 by sabouraud dextrose agar diffusion method relative to control; format: functional; conditions: Ajello CBS 495.70, 168 h, read-out: GI; procedure, shortened: as §1
K562 [13] = experiment: Induction of apoptosis in human K562 cells assessed as late apoptotic cells at 10 uM after 3 days by Annexin-V staining-based assay (reference value: 5.96%); format: functional
[14] = Antifungal activity against Microsporum canis Bodin CBS 4727 assessed as growth inhibition at 100 ug/ml measured on day 7 by sabouraud dextrose agar diffusion method relative to control; format: functional; procedure, shortened: as §1
Trichophyton violaceum [15] = experiment: Antifungal activity against Trichophyton violaceum Malmsten CBS 459.61 assessed as growth inhibition at 20 ug/ml measured on day 7 by sabouraud dextrose agar diffusion method relative to control; format: functional; conditions: Malmsten CBS 459.61, 168 h, read-out: GI; procedure, shortened: as §1
[16] = biological target: Nuclear factor NF-kappa-B complex (Homo sapiens) (UniProt Q00653+P19838+Q04206); experiment: Inhibition of NF-kappaB (unknown origin)/32P-labeled oligonucleotide interaction at 0.1 to 10 mM after 20 mins by electrophoretic mobility shift assay; format: protein-complex assay
Procedure, shortened: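 Probe was a double-stranded 32P-labelled oligonucleotide (0.25 ng) in buffer of 10% glycerol, 0.05% NP-40, 10 mM Tris-HCl pH 7.5, 50 mM NaCl, 0.5 mM DTT and 10 mM MgCl2. Compound and probe were bound for 20 min at room temperature, then recombinant NF-kappaB p50 was added for a further 20 min. Samples were run on 6% polyacrylamide in 0.25× TBE at 200 V.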

K562 [17] = experiment: Induction of apoptosis in human K562 cells assessed as early apoptotic cells at 500 uM after 3 days by Annexin-V staining-based assay (reference value: 5.41%); format: functional
Trichophyton tonsurans [18] = experiment: Antifungal activity against Trichophyton tonsurans Malmsten CBS 483.76 assessed as growth inhibition at 20 ug/ml measured on day 7 by sabouraud dextrose agar diffusion method relative to control; format: functional; conditions: Malmsten CBS 483.76, 168 h, read-out: GI; procedure, shortened: as §1
K562 [19] = experiment: Induction of apoptosis in human K562 cells assessed as apoptotic cells at 5 uM after 3 days by Annexin-V staining-based assay (reference value: 11.37%); format: functional
K562 [20] = experiment: Induction of apoptosis in human K562 cells assessed as apoptotic cells at 10 uM after 3 days by Annexin-V staining-based assay (reference value: 11.37%); format: functional
K562 [21] = experiment: Induction of apoptosis in human K562 cells assessed as apoptotic cells at 1000 uM after 3 days by Annexin-V staining-based assay (reference value: 11.37%); format: functional
[22] = Antioxidant activity assessed as inhibition of AAPH-induced peroxyl radical generation by oxygen radical absorbance capacity assay relative to trolox; format: physicochemical
Procedure, shortened: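 Run at 37 °C and pH 7.4 with fluorescein (85 nM) as the probe and AAPH as the peroxyl radical source. Compounds were dissolved fresh in PBS. Fluorescence read at ex 485/em 538 nm every 5 min for up to 30 min after AAPH addition. Net area under the decay curve (blank minus sample) was calibrated against Trolox at 10–50 μM and given as Trolox equivalents.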

K562 [23] = experiment: Induction of apoptosis in human K562 cells assessed as live cells at 500 uM after 3 days by Annexin-V staining-based assay (reference value: 87.33%); format: functional
Trichophyton violaceum [24] = experiment: Antifungal activity against Trichophyton violaceum Malmsten CBS 459.61 assessed as growth inhibition at 100 ug/ml measured on day 7 by sabouraud dextrose agar diffusion method relative to control; format: functional; conditions: Malmsten CBS 459.61, 168 h, read-out: GI; procedure, shortened: as §1
[25] = system: Trichophyton mentagrophytes; experiment: Antifungal activity against Trichophyton mentagrophytes (Robin) Blanchard CBS 160.66 assessed as growth inhibition at 100 ug/ml measured on day 7 by sabouraud dextrose agar diffusion method relative to control; format: functional; conditions: (Robin) Blanchard CBS 160.66, 168 h, read-out: GI; procedure, shortened: as §1
K562 [26] = experiment: Induction of apoptosis in human K562 cells assessed as dead cells at 5 uM after 3 days by Annexin-V staining-based assay (reference value: 1.29%); format: functional
[27] = Antifungal activity against Microsporum canis Bodin CBS 4727 assessed as growth inhibition at 20 ug/ml measured on day 7 by sabouraud dextrose agar diffusion method relative to control; format: functional; procedure, shortened: as §1
K562 [28] = experiment: Induction of apoptosis in human K562 cells assessed as dead cells at 10 uM after 3 days by Annexin-V staining-based assay (reference value: 1.29%); format: functional
Nannizzia gypsea [29] = experiment: Antifungal activity against Microsporum gypseum (Bodin) Guiart and Grigorakis IHME 3999 assessed as growth inhibition at 100 ug/ml measured on day 7 by sabouraud dextrose agar diffusion method relative to control; format: functional; conditions: (Bodin) Guiart and Grigorakis IHME 3999, 168 h, read-out: GI; procedure, shortened: as §1
Nannizzia gypsea [30] = experiment: Antifungal activity against Microsporum gypseum (Bodin) Guiart and Grigorakis IHME 3999 assessed as growth inhibition at 20 ug/ml measured on day 7 by sabouraud dextrose agar diffusion method relative to control; format: functional; procedure, shortened: as §1
K562 [31] = experiment: Induction of apoptosis in human K562 cells assessed as live cells at 1000 uM after 3 days by Annexin-V staining-based assay (reference value: 87.33%); format: functional
K562 [32] = experiment: Induction of apoptosis in human K562 cells assessed as dead cells at 500 uM after 3 days by Annexin-V staining-based assay (reference value: 1.29%); format: functional
K562 [33] = experiment: Induction of apoptosis in human K562 cells assessed as early apoptotic cells at 10 uM after 3 days by Annexin-V staining-based assay (reference value: 5.41%); format: functional
K562 [34] = experiment: Induction of apoptosis in human K562 cells assessed as dead cells at 1000 uM after 3 days by Annexin-V staining-based assay (reference value: 1.29%); format: functional
Trichophyton rubrum [35] = experiment: Antifungal activity against Trichophyton rubrum (Castellani) Sabouraud IHME 4321 assessed as growth inhibition at 20 ug/ml measured on day 7 by sabouraud dextrose agar diffusion method relative to control; format: functional; conditions: (Castellani) Sabouraud IHME 4321, 168 h, read-out: GI; procedure, shortened: as §1
K562 [36] = experiment: Induction of apoptosis in human K562 cells assessed as apoptotic cells at 500 uM after 3 days by Annexin-V staining-based assay (reference value: 11.37%); format: functional
K562 [37] = experiment: Induction of apoptosis in human K562 cells assessed as live cells at 10 uM after 3 days by Annexin-V staining-based assay (reference value: 87.33%); format: functional
[38] = system: Trichophyton mentagrophytes; experiment: Antifungal activity against Trichophyton mentagrophytes (Robin) Blanchard CBS 160.66 assessed as growth inhibition at 20 ug/ml measured on day 7 by sabouraud dextrose agar diffusion method relative to control; format: functional; conditions: (Robin) Blanchard CBS 160.66, 168 h, read-out: GI; procedure, shortened: as §1
K562 [39] = experiment: Induction of apoptosis in human K562 cells assessed as late apoptotic cells at 5 uM after 3 days by Annexin-V staining-based assay (reference value: 5.96%); format: functional
Trichophyton tonsurans [40] = experiment: Antifungal activity against Trichophyton tonsurans Malmsten CBS 483.76 assessed as growth inhibition at 100 ug/ml measured on day 7 by sabouraud dextrose agar diffusion method relative to control; format: functional; conditions: Malmsten CBS 483.76, 168 h, read-out: GI; procedure, shortened: as §1
K562 [41] = experiment: Induction of apoptosis in human K562 cells assessed as late apoptotic cells at 500 uM after 3 days by Annexin-V staining-based assay (reference value: 5.96%); format: functional
[42] = Antioxidant activity assessed as superoxide anion radical scavenging by photochemiluminescence method relative to trolox using formulation containing O/W; format: physicochemical
Paraphyton cookei [43] = experiment: Antifungal activity against Nannizzia cajetani Ajello CBS 495.70 assessed as growth inhibition at 100 ug/ml measured on day 7 by sabouraud dextrose agar diffusion method relative to control; format: functional; conditions: Ajello CBS 495.70, 168 h, read-out: GI; procedure, shortened: as §1

Chain of Nuclear factor NF-kappa-B complex (Homo sapiens) (P19838 whole entry, looked up): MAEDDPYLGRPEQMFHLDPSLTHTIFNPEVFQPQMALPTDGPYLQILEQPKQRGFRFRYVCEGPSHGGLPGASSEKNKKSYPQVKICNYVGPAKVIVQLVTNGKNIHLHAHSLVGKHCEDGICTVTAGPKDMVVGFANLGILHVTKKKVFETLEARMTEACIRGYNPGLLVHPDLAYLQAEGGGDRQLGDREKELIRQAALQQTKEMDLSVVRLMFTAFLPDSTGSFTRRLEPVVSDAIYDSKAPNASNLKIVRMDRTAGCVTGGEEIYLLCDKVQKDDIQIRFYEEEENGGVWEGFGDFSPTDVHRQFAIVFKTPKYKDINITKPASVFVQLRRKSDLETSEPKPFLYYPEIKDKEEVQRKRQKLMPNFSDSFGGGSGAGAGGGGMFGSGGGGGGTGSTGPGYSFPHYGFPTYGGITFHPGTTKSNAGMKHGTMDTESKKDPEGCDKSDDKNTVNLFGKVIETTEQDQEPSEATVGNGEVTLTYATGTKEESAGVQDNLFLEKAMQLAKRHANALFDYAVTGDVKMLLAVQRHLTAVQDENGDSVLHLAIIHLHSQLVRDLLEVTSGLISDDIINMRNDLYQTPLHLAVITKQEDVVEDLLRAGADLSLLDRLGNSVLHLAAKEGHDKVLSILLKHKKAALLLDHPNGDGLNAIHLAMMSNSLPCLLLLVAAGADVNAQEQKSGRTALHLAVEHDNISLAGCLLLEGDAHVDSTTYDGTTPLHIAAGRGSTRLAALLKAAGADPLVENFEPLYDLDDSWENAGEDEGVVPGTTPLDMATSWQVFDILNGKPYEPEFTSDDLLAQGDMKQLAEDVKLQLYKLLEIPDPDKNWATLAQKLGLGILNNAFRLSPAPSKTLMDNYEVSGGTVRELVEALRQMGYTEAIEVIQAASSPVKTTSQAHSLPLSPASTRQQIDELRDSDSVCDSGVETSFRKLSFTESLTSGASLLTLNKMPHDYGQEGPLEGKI
Chain of Nuclear factor NF-kappa-B complex (Homo sapiens) (Q00653 whole entry, looked up): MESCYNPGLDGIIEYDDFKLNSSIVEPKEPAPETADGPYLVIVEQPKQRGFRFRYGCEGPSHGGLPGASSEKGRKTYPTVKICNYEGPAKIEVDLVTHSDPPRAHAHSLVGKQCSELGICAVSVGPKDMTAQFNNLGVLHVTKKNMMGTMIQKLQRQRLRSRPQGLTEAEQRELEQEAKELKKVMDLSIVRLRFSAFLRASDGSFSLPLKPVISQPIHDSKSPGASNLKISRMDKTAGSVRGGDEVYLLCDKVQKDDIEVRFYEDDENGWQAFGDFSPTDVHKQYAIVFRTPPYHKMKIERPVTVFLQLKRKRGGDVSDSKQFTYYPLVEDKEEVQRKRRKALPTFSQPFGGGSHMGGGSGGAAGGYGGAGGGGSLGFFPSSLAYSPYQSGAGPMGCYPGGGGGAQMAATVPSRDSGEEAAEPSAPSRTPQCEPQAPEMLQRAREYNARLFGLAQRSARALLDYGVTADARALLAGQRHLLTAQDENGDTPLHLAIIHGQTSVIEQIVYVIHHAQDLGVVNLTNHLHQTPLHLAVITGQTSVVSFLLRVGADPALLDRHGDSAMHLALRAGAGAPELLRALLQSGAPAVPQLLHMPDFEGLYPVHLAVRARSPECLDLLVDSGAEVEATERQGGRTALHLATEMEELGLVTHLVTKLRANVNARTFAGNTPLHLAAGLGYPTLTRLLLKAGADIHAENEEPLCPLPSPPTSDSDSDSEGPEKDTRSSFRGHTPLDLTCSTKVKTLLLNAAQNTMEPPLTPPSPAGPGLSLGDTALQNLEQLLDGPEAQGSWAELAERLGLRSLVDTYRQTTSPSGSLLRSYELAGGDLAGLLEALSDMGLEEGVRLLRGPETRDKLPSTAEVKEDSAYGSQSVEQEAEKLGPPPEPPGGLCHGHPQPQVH
Chain of Nuclear factor NF-kappa-B complex (Homo sapiens) (Q04206 whole entry, looked up): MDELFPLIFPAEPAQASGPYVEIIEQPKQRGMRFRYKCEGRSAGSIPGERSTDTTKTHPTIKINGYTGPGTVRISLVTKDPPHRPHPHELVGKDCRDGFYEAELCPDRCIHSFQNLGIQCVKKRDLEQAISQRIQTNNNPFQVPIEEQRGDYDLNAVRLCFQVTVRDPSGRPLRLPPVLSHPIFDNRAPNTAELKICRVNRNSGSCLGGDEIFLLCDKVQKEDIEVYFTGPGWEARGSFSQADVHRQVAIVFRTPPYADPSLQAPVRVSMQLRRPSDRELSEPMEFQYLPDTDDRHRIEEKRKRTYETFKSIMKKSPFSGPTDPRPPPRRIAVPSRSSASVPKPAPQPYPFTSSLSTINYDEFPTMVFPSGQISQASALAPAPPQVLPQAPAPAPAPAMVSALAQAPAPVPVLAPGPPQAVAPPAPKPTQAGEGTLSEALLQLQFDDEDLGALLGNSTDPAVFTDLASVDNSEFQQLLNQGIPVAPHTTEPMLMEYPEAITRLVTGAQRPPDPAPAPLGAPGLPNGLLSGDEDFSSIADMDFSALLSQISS

C[C@@H]1O[C@@H](OC[C@H]2O[C@@H](Oc3c(-c4ccc(O)c(O)c4)oc4cc(O)cc(O)c4c3=O)[C@H](O)[C@@H](O)[C@@H]2O)[C@H](O)[C@H](O)[C@H]1O [RUTIN]
inhibition of growth at 100 µg/mL (Trichophyton rubrum [1]): 9.9% | Activity (K562 [2]): 8.6% | Activity (K562 [3]): inactive | growth inhibition (GI) (Nannizzia gypsea [4]): inactive | inhibition of growth at 20 µg/mL (Epidermophyton floccosum [5]): 1.9% | growth inhibition (GI) (Nannizzia gypsea [6]): inactive | Activity [7]: 1883.08 µmol/g | Activity (K562 [8]): 6.15% | Activity (K562 [9]): inactive | inhibition of growth at 100 µg/mL (Epidermophyton floccosum [10]): 2.2% | IC50 (K562 [11]): 897 µM | inhibition of growth at 20 µg/mL (Paraphyton cookei [12]): 3.3% | Activity (K562 [13]): inactive | growth inhibition (GI) [14]: inactive | inhibition of growth at 20 µg/mL (Trichophyton violaceum [15]): 2.1% | inhibition [16]: Active | Activity (K562 [17]): 9.15% | inhibition of growth at 20 µg/mL (Trichophyton tonsurans [18]): 0% | Activity (K562 [19]): inactive | Activity (K562 [20]): inactive | Activity (K562 [21]): 14.75% | Activity [22]: 10708.06 µmol/g | Activity (K562 [23]): 88.15% | inhibition of growth at 100 µg/mL (Trichophyton violaceum [24]): 4.2% | inhibition of growth at 100 µg/mL [25]: 3.3% | Activity (K562 [26]): inactive | growth inhibition (GI) [27]: inactive | Activity (K562 [28]): inactive | inhibition of growth at 100 µg/mL (Nannizzia gypsea [29]): 4.1% | growth inhibition (GI) (Nannizzia gypsea [30]): inactive | Activity (K562 [31]): 84.85% | Activity (K562 [32]): 0.65% | Activity (K562 [33]): inactive | Activity (K562 [34]): 0.4% | inhibition of growth at 20 µg/mL (Trichophyton rubrum [35]): 6.1% | Activity (K562 [36]): 13.2% | Activity (K562 [37]): inactive | inhibition of growth at 20 µg/mL [38]: 0% | Activity (K562 [39]): inactive | inhibition of growth at 100 µg/mL (Trichophyton tonsurans [40]): 2.8% | Activity (K562 [41]): 4.05% | Activity [42]: 5.04 µmol/g | inhibition of growth at 100 µg/mL (Paraphyton cookei [43]): 12.3%
